The source of these data is ChEMBL document CHEMBL4400581, “First Example of Catalytic Synthesis of Difurazanohexahydrohexaazapyrenes and in Vitro Study of Their Antitumor Activity” (2019).

Common to all, as to assay type: functional
The subject of one assay is Jurkat. Kind of assay: Cytotoxicity against human Jurkat cells by MTT assay. In short, it runs like this: (§1)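 Cytotoxicity was measured by MTT assay across a range of concentrations in human tumour lines, with etoposide as the reference drug. Results are expressed as CC50.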
(In general: Formazan colour is commonly taken as a measure of viable cells.)

Another assay concerns K562. Kind of assay: Cytotoxicity against human K562 cells by MTT assay. In short, it runs like this:
as §1

The test system of the next assay is U-937. In words: Cytotoxicity against human U937 cells by MTT assay. In short, it runs like this: as §1
The test system of another assay is HeLa. Kind of assay: Cytotoxicity against human HeLa cells by MTT assay. In short, it runs like this:
as §1

Structures are written as SMILES.

The CC50 is the concentration at which the toxic effect on the cells reaches its halfway point. High values mean better tolerance by the cells, low ones harm at low concentration. Regarding `C1CCC(N2CN3c4nonc4N4CN(C5CCCCC5)CN5c6nonc6N(C2)C3C45)CC1` (centres undefined), the Activity result with Jurkat, in the assay on K562, in the assay with U-937 and with HeLa was “Dose-dependent effect” in each case. The CC50 was determined as 530 nM in the assay on Jurkat, 590 nM in the assay with K562, 540 nM in the assay with U-937 and 1040 nM in the assay with HeLa.

Consider `C1CCCC(N2CN3c4nonc4N4CN(C5CCCCCCC5)CN5c6nonc6N(C2)C3C45)CCC1` (centres undefined), for which the Activity result in the assay with Jurkat, in the assay with K562, in the assay on U-937 and in the assay with HeLa was “Dose-dependent effect” throughout. The CC50 in the assay with Jurkat was 620 nM; with K562 it was 740 nM; in the assay with U-937 it was 580 nM; in the assay on HeLa, 1370 nM.

Turning to `C1CCC(N2CN3c4nonc4N4CN(C5CCCC5)CN5c6nonc6N(C2)C3C45)C1` (centres undefined), the Activity entry in the assay with Jurkat, with K562, in the assay with U-937 and in the assay on HeLa was “Dose-dependent effect” each time. Also, the CC50 in the assay on Jurkat was 510 nM; in the assay on K562, 640 nM; in the assay on U-937 it was 570 nM; in the assay on HeLa it was 980 nM.
